In data set [1] the test system is Herpes simplex virus-2 (G). Description: microbe, parasite or virus in culture. The class given is cell-based. As to conditions: Human alphaherpesvirus 2, read-out: EC50 Herpes simplex virus-2 (G).
In data set [2] the test system is Herpes simplex virus-1 (KOS). The data set is described as follows: microbe, parasite or virus in culture. The class given is cell-based. As to conditions: for EC50: Human alphaherpesvirus 1, read-out: EC50 Herpes simplex virus-1 (KOS).
A further data set concerns HIV-2(ROD). Description: Inhibition of HIV-2 induced cytopathic effect in MT-4 cells. The class given is cell-based. As to conditions: for EC50: MT4, 120 h, read-out: IC50a (50% effective concentration, 50% protection of MT-4 cells against the cytopathic effect of HIV). In short, it runs like this:
(§1)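 MT-4 cells were kept in RPMI 1640 with 10% heat-inactivated FCS, 2 mM glutamine, 0.1% sodium bicarbonate and 20 µg/ml gentamicin. Virus stocks (HIV-1 IIIB/LAI, HIV-2 ROD) were grown and titred in MT-4 cells and stored at -70°. 100-300 CCID50 were added to cells at 6×10^5 cells/ml with test compound, then incubated 5 d at 37°. Protection from cytopathic effect was read as viable cells by MTT. A reference drug was run alike.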
For orientation: Protection from cytopathic effect is a common read-out in antiviral testing.

For the next data set, the system named is HEL cultures. Particulars: microscopically detectable alteration of normal cell morphology.
The test system of the next data set is mock-infected MT-4 cells. The data set is described as follows: Cytotoxicity for mock-infected MT-4 cells. The class given is cell-based. Particulars: MTT, printed in both strain rows. An outline of the steps:
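Mock-infected MT-4 cells were grown in RPMI 1640 with 10% heat-inactivated FCS, 2 mM glutamine, 0.1% sodium bicarbonate and 20 µg/ml gentamicin. Cells (6×10^5 cells/ml) were exposed to test compound, and viability was measured by MTT to derive the 50% cytotoxic concentration. A reference drug was tested the same way.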

A further data set deals with Vaccinia virus. The data set is described as follows: microbe, parasite or virus in culture. The class given is cell-based. As to conditions: for EC50: Orthopoxvirus vaccinia, read-out: EC50 Vaccinia virus.
Data set [3] deals with Herpes simplex virus-1 TK- KOS ACVr. The data set is described as follows: microbe, parasite or virus in culture. The class given is cell-based. Particulars: Human alphaherpesvirus 1, read-out: EC50 Herpes simplex virus-1 TK- KOS ACVr.
A further data set concerns HIV-1(IIIB). Description: Inhibition of HIV-1 induced cytopathic effect in MT-4 cells. The class given is cell-based, Human immunodeficiency virus-1. As to conditions: strain IIIB, 5 d, MTT. An outline of the steps: as §1

Each structure is given as a SMILES string. Converted amounts (≈) assume the structure as drawn.

On to `O=C(O)c1ccccc1-n1c(-c2ccccc2)nc2ccccc2c1=O` [AA1, 2-(4-oxo-2-phenyl-4H-quinazolin-3-yl)-benzoic acid], for which the EC50 in data set [1] is 58 µg/mL (≈ 169 µM); in data set [2], 100 µg/mL (≈ 292 µM); with HIV-2(ROD), over 125 µg/mL; in the data set on Vaccinia virus, over 100 µg/mL. This molecule also registered a Minimum cytotoxic concentration in the data set with HEL cultures of over 100 µg/mL. Moreover, the “IC50b (50% cytotoxic concentration, reduces viability of mock-infected MT-4 cells by 50%)” value in the data set with mock-infected MT-4 cells is over 125 µg/mL.

With `O=C(O)c1cc(Br)ccc1-n1c(-c2ccccc2)nc2ccccc2c1=O` [AA2, 5-Bromo-2-(4-oxo-2-phenyl-4H-quinazolin-3-yl)-benzoic acid], the EC50 in data set [1] is 58 µg/mL (≈ 138 µM); in data set [2] it was 50 µg/mL (≈ 119 µM); in the data set with HIV-2(ROD), over 88.2 µg/mL; in the data set on Vaccinia virus, 100 µg/mL (≈ 237 µM); in data set [3], 58 µg/mL (≈ 138 µM). The molecule further showed a Minimum cytotoxic concentration in the data set on HEL cultures of over 100 µg/mL. Further, in the data set on mock-infected MT-4 cells, the “IC50b (50% cytotoxic concentration, reduces viability of mock-infected MT-4 cells by 50%)” value was determined as 88.20 µg/mL.

For `O=C(O)c1cc(Br)cc(Br)c1-n1c(-c2ccccc2)nc2ccccc2c1=O` [AA3, 3,5-dibromo-2-(4-oxo-2-phenyl-4H-quinazolin-3-yl)-benzoic acid], the EC50 was 100 µg/mL (≈ 200 µM) in data set [1]; 50 µg/mL (≈ 100 µM) in data set [2]; over 125 µg/mL in the data set on HIV-2(ROD); 100 µg/mL (≈ 200 µM) in the data set with Vaccinia virus; 100 µg/mL (≈ 200 µM) in data set [3]. In addition, the Minimum cytotoxic concentration with HEL cultures is over 100 µg/mL. Besides, the “IC50b (50% cytotoxic concentration, reduces viability of mock-infected MT-4 cells by 50%)” value in the data set with mock-infected MT-4 cells is over 125 µg/mL.

Regarding `Cc1cn([C@H]2C[C@H](N=[N+]=[N-])[C@@H](CO)O2)c(=O)[nH]c1=O` [AZT, reference compound], the “IC50a (50% effective concentration, 50% protection of MT-4 cells against the cytopathic effect of HIV)” value in the data set with HIV-2(ROD) (strain ROD, MT-4 cells, 5 d, MTT) was determined as 0.00062 µg/mL; in the data set on HIV-1(IIIB), 0.0012 µg/mL. The “IC50b (50% cytotoxic concentration, reduces viability of mock-infected MT-4 cells by 50%)” value in the data set on mock-infected MT-4 cells is 65.90 µg/mL.

For `O=c1[nH]c(=O)n([C@H]2C[C@H](O)[C@@H](CO)O2)cc1/C=C/Br` [Brivudin, reference compound], the EC50 was 22 µg/mL (≈ 66 µM) in data set [1], 0.04 µg/mL (≈ 0.12 µM) in data set [2], 6 µg/mL (≈ 18 µM) in the data set with Vaccinia virus and 10 µg/mL (≈ 30 µM) in data set [3].

As to `Nc1ccn(C[C@@H](CO)OCP(=O)(O)O)c(=O)n1` [Cidofovir, reference compound], the EC50 came out at 0.8 µg/mL (≈ 2.87 µM) in data set [1], 0.8 µg/mL (≈ 2.87 µM) in data set [2], 10 µg/mL (≈ 35.8 µM) in the data set on Vaccinia virus and 1 µg/mL (≈ 3.58 µM) in data set [3].

Take `O=C(O)c1ccccc1-n1c(-c2ccccc2)nc2c(Br)cc(Br)cc2c1=O` [DBR1, 2-(6,8-Dibromo-4-oxo-2-phenyl-4H-quinazolin-3-yl)-benzoic acid]: the EC50 in data set [1] is 50 µg/mL (≈ 100 µM); in data set [2], 58 µg/mL (≈ 116 µM); in the data set with HIV-2(ROD) it was over 83.2 µg/mL; in the data set with Vaccinia virus it was 100 µg/mL (≈ 200 µM); in data set [3], 100 µg/mL (≈ 200 µM). The same molecule returned a Minimum cytotoxic concentration in the data set with HEL cultures of over 100 µg/mL. In addition, in the data set with mock-infected MT-4 cells, the “IC50b (50% cytotoxic concentration, reduces viability of mock-infected MT-4 cells by 50%)” value was 83.15 µg/mL.

In the case of `O=C(O)c1cc(Br)ccc1-n1c(-c2ccccc2)nc2c(Br)cc(Br)cc2c1=O` [DBR2, 5-Bromo-2-(6,8-dibromo-4-oxo-2-phenyl-4H-quinazolin-3-yl)-benzoic acid], the EC50 was over 20 µg/mL in data set [1]; over 20 µg/mL in data set [2]; over 64.2 µg/mL in the data set on HIV-2(ROD); over 20 µg/mL in the data set with Vaccinia virus; over 20 µg/mL in data set [3]. In the data set on HEL cultures, this molecule gave a Minimum cytotoxic concentration of 100 µg/mL. In addition, the “IC50b (50% cytotoxic concentration, reduces viability of mock-infected MT-4 cells by 50%)” value in the data set on mock-infected MT-4 cells is 64.18 µg/mL.

Turning to `O=C(O)c1cc(Br)cc(Br)c1-n1c(-c2ccccc2)nc2c(Br)cc(Br)cc2c1=O` [DBR3, 3,5-Dibromo-2-(6,8-dibromo-4-oxo-2-phenyl-4H-quinazolin-3-yl)-benzoic acid], the EC50 was over 100 µg/mL in data set [1]; over 100 µg/mL in data set [2]; over 125 µg/mL with HIV-2(ROD); over 100 µg/mL in the data set on Vaccinia virus; over 100 µg/mL in data set [3]. This molecule showed a Minimum cytotoxic concentration in the data set on HEL cultures of over 100 µg/mL. Further, the “IC50b (50% cytotoxic concentration, reduces viability of mock-infected MT-4 cells by 50%)” value in the data set with mock-infected MT-4 cells was over 125 µg/mL.

For the molecule `O=C(O)c1ccccc1-n1c(-c2ccccc2)nc2ccc(Br)cc2c1=O` [MBR1, 2-(6-Bromo-4-oxo-2-phenyl-4H-quinazolin-3-yl)-benzoic acid], the EC50 was over 20 µg/mL in data set [1]; over 20 µg/mL in data set [2]; over 125 µg/mL with HIV-2(ROD); over 20 µg/mL in the data set on Vaccinia virus; over 20 µg/mL in data set [3]. Moreover, the Minimum cytotoxic concentration in the data set with HEL cultures turned out to be 100 µg/mL. Moreover, the “IC50b (50% cytotoxic concentration, reduces viability of mock-infected MT-4 cells by 50%)” value with mock-infected MT-4 cells was over 125 µg/mL.

`O=C(O)c1cc(Br)ccc1-n1c(-c2ccccc2)nc2ccc(Br)cc2c1=O` [MBR2, 5-Bromo-2-(6-bromo-4-oxo-2-phenyl-4H-quinazolin-3-yl)-benzoic acid]: the EC50 was 12 µg/mL (≈ 24 µM) in data set [1], 12 µg/mL (≈ 24 µM) in data set [2], over 60.4 µg/mL in the data set with HIV-2(ROD) and 12 µg/mL (≈ 24 µM) with Vaccinia virus. The “EC50 Herpes simplex virus-1 (KOS)” value in data set [2] (HEL cultures, reduces virus-induced cytopathogenicity by 50 %) was “distinct antiviral activity”. For the same molecule, the Minimum cytotoxic concentration with HEL cultures amounted to 100 µg/mL. The “IC50b (50% cytotoxic concentration, reduces viability of mock-infected MT-4 cells by 50%)” value in the data set on mock-infected MT-4 cells turned out to be 60.40 µg/mL. Moreover, the “EC50 Vaccinia virus” value in the data set with Vaccinia virus is on record as “distinct antiviral activity”.

Consider `NC(=O)c1ncn([C@@H]2O[C@H](CO)[C@@H](O)[C@H]2O)n1` [Ribavirin, reference compound], for which the EC50 (in data set [1]; in data set [2]; in the data set on Vaccinia virus; in data set [3]) was over 250 µg/mL throughout.

Source of the values: publication PMC3178989 (Indian Journal of Pharmaceutical Sciences, 2010).
